Experimental data taken from ChEMBL document CHEMBL3421593, “Design, synthesis, and biological evaluation of ring-constrained novobiocin analogues as hsp90 C-terminal inhibitors” (ACS Med Chem Lett, 2015).
The source made the active and inactive calls. The calls are words filed in the database; no cut-off is given here.

Tests used:
[1] = Antiproliferative activity against human SKBR3 cells; type: functional, cell-based; conditions: SK-BR-3
Procedure, shortened: (§1)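 Breast cancer lines used were SKBr3 (estrogen receptor negative, Her2 overexpressing) and MCF-7 (estrogen receptor positive). Values are mean ± standard deviation from at least two separate experiments, each performed in triplicate.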

MCF7 [2] = test: Antiproliferative activity against human MCF7 cells; type: functional, cell-based; procedure, shortened: as §1
[3] = molecular target: T1, Heat shock protein HSP90 (Homo sapiens) (UniProt P07900+P08238); test: Inhibition of HSP90 in human MCF7 cells assessed as induction of Akt protein degradation at 0.5 times antiproliferative IC50 level incubated for 24 hrs by Western blotting method; type: cell-based
[4] = molecular target: T1, Heat shock protein HSP90 (Homo sapiens); test: Inhibition of HSP90 in human MCF7 cells assessed as induction of Akt protein degradation at 0.2 to 10 uM incubated for 24 hrs by Western blotting method; type: cell-based
[5] = molecular target: T1, Heat shock protein HSP90 (Homo sapiens); test: Inhibition of HSP90 in human MCF7 cells assessed as induction of Raf1 protein degradation at 0.5 times antiproliferative IC50 level incubated for 24 hrs by Western blotting method; type: cell-based
[6] = molecular target: T1, Heat shock protein HSP90 (Homo sapiens); test: Inhibition of HSP90 in human MCF7 cells assessed as induction of Akt protein degradation at 5 times antiproliferative IC50 level incubated for 24 hrs by Western blotting method; type: cell-based
[7] = molecular target: T1, Heat shock protein HSP90 (Homo sapiens); test: Inhibition of HSP90 in human MCF7 cells assessed as induction of Her2 protein degradation at 0.2 to 10 uM incubated for 24 hrs by Western blotting method; type: cell-based
MCF7 [8] = test: Effect on HSP90 protein expression in human MCF7 cells at 0.2 to 10 uM incubated for 24 hrs by Western blotting method; type: cell-based; conditions: mcf7, 24 h
[9] = molecular target: T1, Heat shock protein HSP90 (Homo sapiens); test: Inhibition of HSP90 in human MCF7 cells assessed as induction of Her2 protein degradation at 0.5 times antiproliferative IC50 level incubated for 24 hrs by Western blotting method; type: cell-based
[10] = molecular target: T1, Heat shock protein HSP90 (Homo sapiens); test: Inhibition of HSP90 in human MCF7 cells assessed as induction of Raf1 protein degradation at 5 times antiproliferative IC50 level incubated for 24 hrs by Western blotting method; type: cell-based
[11] = molecular target: T1, Heat shock protein HSP90 (Homo sapiens); test: Inhibition of HSP90 in human MCF7 cells assessed as induction of Her2 protein degradation at 5 times antiproliferative IC50 level incubated for 24 hrs by Western blotting method; type: cell-based
MCF7 [12] = test: Effect on actin protein expression in human MCF7 cells at 0.2 to 10 uM incubated for 24 hrs by Western blotting method; type: cell-based; conditions: mcf7, 24 h
[13] = molecular target: T1, Heat shock protein HSP90 (Homo sapiens); test: Inhibition of HSP90 in human MCF7 cells assessed as induction of Raf1 protein degradation at 0.2 to 10 uM incubated for 24 hrs by Western blotting method; type: cell-based

IC50 (MCF7 [2]) [µM]	Compound	IC50 [1] [µM]	further results
> 50	COc1cccc(-c2cc(C(=O)Nc3cc4ccc5c(c4oc3=O)NC(=O)C(Cc3ccc(Cl)cc3)O5)ccc2OC)c1 (stereo unspecified)	> 50	–
7.63	COc1cccc(-c2cc(C(=O)Nc3cc4ccc5c(c4oc3=O)NC(=O)C(CCN3CCNCC3)O5)ccc2OC)c1 (stereo unspecified)	5.44	–
5.68	COc1cccc(-c2cc(C(=O)Nc3cc4ccc5c(c4oc3=O)NC(=O)C(CCN3CCN(C)CC3)O5)ccc2OC)c1 (stereo unspecified)	4.1	–
11.4	COc1cccc(-c2cc(C(=O)Nc3cc4ccc5c(c4oc3=O)NC(=O)C(CCN(C)C)O5)ccc2OC)c1 (stereo unspecified)	8.06	–
9	COc1cccc(-c2cc(C(=O)Nc3cc4ccc(O[C@H]5OC(C)(C)[C@@H](OC)[C@H](O)[C@@H]5O)c(OC)c4oc3=O)ccc2OC)c1	13.9	–
0.85	COc1cccc(-c2cc(C(=O)Nc3cc4ccc5c(c4oc3=O)NC(=O)C(CCCN3CCCCC3)O5)ccc2OC)c1 (stereo unspecified)	0.78	inhibition [3]: Active; inhibition [4]: Dose-dependent effect; inhibition [5]: Active; inhibition [6]: Active; inhibition [7]: Dose-dependent effect; Activity (MCF7 [8]): Non-toxic; inhibition [9]: Active; inhibition [10]: Active; inhibition [11]: Active; Activity (MCF7 [12]): Non-toxic; inhibition [13]: Dose-dependent effect
33.4	COc1cccc(-c2cc(C(=O)Nc3cc4ccc5c(c4oc3=O)NC(=O)C(C(N)=O)O5)ccc2OC)c1 (stereo unspecified)	> 50	–
0.72	COc1cccc(-c2cc(C(=O)Nc3cc4ccc5c(c4oc3=O)NC(=O)C(CCCN[C@]34CC6CC(C[C@@H](C6)C3)C4)O5)ccc2OC)c1 (stereo partly specified)	0.62	inhibition [3]: Active; inhibition [5]: Active; inhibition [6]: Active; inhibition [9]: Active; inhibition [10]: Active; inhibition [11]: Active
5.2	COc1cccc(-c2cc(C(=O)Nc3cc4ccc5c(c4oc3=O)NC(=O)C(CCN3CCCC3)O5)ccc2OC)c1 (stereo unspecified)	3.49	–
> 50	COc1cccc(-c2cc(C(=O)Nc3cc4ccc5c(c4oc3=O)NC(=O)C(c3ccccc3)O5)ccc2OC)c1 (stereo unspecified)	48.2	–
1.04	COc1cccc(-c2cc(C(=O)Nc3cc4ccc5c(c4oc3=O)NC(=O)C(CCN3CCCCC3)O5)ccc2OC)c1 (stereo unspecified)	1.03	–
> 50	COc1cccc(-c2cc(C(=O)Nc3cc4ccc5c(c4oc3=O)NC(=O)C(Cc3ccc(C)cc3)O5)ccc2OC)c1 (stereo unspecified)	> 50	–
1.53	COc1cccc(-c2cc(C(=O)Nc3cc4ccc5c(c4oc3=O)NC(=O)C(CCCCN3CCCC3)O5)ccc2OC)c1 (stereo unspecified)	2.5	–
2.43	COc1cccc(-c2cc(C(=O)Nc3cc4ccc5c(c4oc3=O)NC(=O)C(CCCN3CCN(C)CC3)O5)ccc2OC)c1 (stereo unspecified)	1.76	–
1.34	COc1cccc(-c2cc(C(=O)Nc3cc4ccc5c(c4oc3=O)NC(=O)C(CCCNC3CC4CCC3C4)O5)ccc2OC)c1 (stereo unspecified)	1.26	–
> 50	COc1cccc(-c2cc(C(=O)Nc3cc4ccc5c(c4oc3=O)NC(=O)C(CN3CCN(C(=O)OC(C)(C)C)CC3)O5)ccc2OC)c1 (stereo unspecified)	> 50	–
1.16	COc1cccc(-c2cc(C(=O)Nc3cc4ccc5c(c4oc3=O)NC(=O)C(CCNC3CCCCC3)O5)ccc2OC)c1 (stereo unspecified)	0.78	–
0.35	COc1cccc(-c2cc(C(=O)Nc3cc4ccc5c(c4oc3=O)NC(=O)C(CCCNC3CCCCC3)O5)ccc2OC)c1 (stereo unspecified)	0.2	inhibition [3]: Active; inhibition [5]: Active; inhibition [6]: Active; inhibition [9]: Active; inhibition [10]: Active; inhibition [11]: Active
–	COc1cccc(-c2cc(C(=O)Nc3cc4cc(OC)c(OC(C)=O)c(C)c4oc3=O)ccc2OC)c1	6	–
1.09	COc1cccc(-c2cc(C(=O)Nc3cc4ccc5c(c4oc3=O)NC(=O)C(CCNC34C[C@H]6C[C@@H](C3)C[C@@H](C4)C6)O5)ccc2OC)c1 (stereo partly specified)	0.88	–
5.27	COc1cccc(-c2cc(C(=O)Nc3cc4ccc5c(c4oc3=O)NC(=O)C(CN3CCNCC3)O5)ccc2OC)c1 (stereo unspecified)	5.78	–
> 50	COc1cccc(-c2cc(C(=O)Nc3cc4ccc5c(c4oc3=O)NC(=O)C(C(=O)N3CCCC3)O5)ccc2OC)c1 (stereo unspecified)	> 50	–
22.9	COc1cccc(-c2cc(C(=O)Nc3cc4ccc5c(c4oc3=O)NC(=O)C(CN3CCCC3)O5)ccc2OC)c1 (stereo unspecified)	15	–
6.12	COc1ccc(CC2Oc3ccc4cc(NC(=O)c5ccc(OC)c(-c6cccc(OC)c6)c5)c(=O)oc4c3NC2=O)cc1 (stereo unspecified)	8.37	–
–	COc1cccc(-c2cc(C(=O)Nc3cc4ccc(OCCN(C)C)c(OC)c4oc3=O)ccc2OC)c1	2	–
12.8	COc1cccc(-c2cc(C(=O)Nc3cc4ccc5c(c4oc3=O)NC(=O)C(CCCN3CCNCC3)O5)ccc2OC)c1 (stereo unspecified)	9.08	–
1.22	COc1cccc(-c2cc(C(=O)Nc3cc4ccc5c(c4oc3=O)NC(=O)C(CCNC3CC4CCC3C4)O5)ccc2OC)c1 (stereo unspecified)	0.68	–
22.1	COc1cccc(-c2cc(C(=O)Nc3cc4ccc5c(c4oc3=O)NC(=O)C(Cc3ccccc3)O5)ccc2OC)c1 (stereo unspecified)	21.5	–
7.44	COc1cccc(-c2cc(C(=O)Nc3cc4ccc5c(c4oc3=O)NC(=O)C(CCN3CCOCC3)O5)ccc2OC)c1 (stereo unspecified)	6.66	–
1.49	COc1cccc(-c2cc(C(=O)Nc3cc4ccc5c(c4oc3=O)NC(=O)C(CCCN3CCCC3)O5)ccc2OC)c1 (stereo unspecified)	1.02	–
